These results are taken from ChEMBL document CHEMBL3244330, “Structure--activity relationships of n-substituted dopamine and 2-amino-6,7-dihydroxy-1,2,3,4-tetrahydronaphthalene analogues: behavioral effects in lesioned and reserpinized mice” (J Med Chem, 1979).

The source made the active and inactive calls. The rule behind the calls is not given here.

Assay [1] deals with Mus musculus. In words: Postural effect on caudectomized Swiss albino mouse assessed as latency to onset time of asymmetric postural effect at 96 mg/kg, ip. Further details: dose 96 mg/kg. Type of assay: functional, organism-based. Summed up:
(§1)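 Male Swiss albino Hale-Stoner mice with a right caudectomy made by suction. A lesion was accepted if the mouse responded to apomorphine 4 weeks after surgery. Compounds were dissolved in 0.9% saline and injected ip at random into groups of six, with a maximum dose of 0.348 mmol/kg. 18 mice were used per compound, and mice were retested after 5–6 day intervals. Onset and duration of the asymmetric posture are reported as mean ± SE from six animals.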

For assay [2], the system named is Mus musculus. Put plainly: Postural effect on caudectomized Swiss albino mouse assessed as time duration of asymmetric posture at 71.4 mg/kg, ip. Particulars: route intraperitoneal. The format is functional. In short, it runs like this: (§2)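 Male Swiss albino Hale-Stoner mice given a right caudectomy by suction. The lesion counted as successful if the mice reacted to apomorphine 4 weeks later. Drug was given ip in 0.9% saline, up to 0.348 mmol/kg, to randomised groups of six, with 5-6 days before reuse. Onset and duration of asymmetric posture are reported as mean ± SE from six animals.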

Assay [3] relates to Mus musculus. Put plainly: Postural effect on caudectomized Swiss albino mouse assessed as latency to onset time of asymmetric postural effect at 47.6 mg/kg, ip. Type of assay: functional. Particulars: route intraperitoneal. Summed up:
as §1

Assay [4] has as its system Mus musculus. In words: Postural effect on caudectomized Swiss albino mouse assessed as time duration of asymmetric posture at 23.8 mg/kg, ip. Type of assay: functional. Particulars: route intraperitoneal. Summed up: as §1
For assay [5], the system named is Mus musculus. Put plainly: Postural effect on caudectomized Swiss albino mouse assessed as latency to onset time of asymmetric postural effect at 23.8 mg/kg, ip. Type of assay: functional. As to conditions: route intraperitoneal. Summed up: as §1
The test system of assay [6] is Mus musculus. Put plainly: Postural effect on caudectomized Swiss albino mouse assessed as latency to onset time of asymmetric postural effect at 71.4 mg/kg, ip. As to conditions: route intraperitoneal. The format is functional. In short, it runs like this:
as §1

Assay [7] has as its system Mus musculus. In words: Reversal of reserpine-induced catalepsy in ip dosed Swiss albino (CD1) mouse. The format is functional. In short, it runs like this: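 Male Swiss albino CD1 mice, 5 weeks old, got reserpine 5 mg/kg ip, then α-MTM 250 mg/kg ip 17 h later, then the test drug ip 4 h after that. Catalepsy was scored by the rubber-stopper test (time to step off the stopper). At least four doses were used, with ≥8 mice per dose. ED50 was taken from a log-probit plot of percent responders against dose.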

The test system of assay [8] is Mus musculus. Put plainly: Postural effect on caudectomized Swiss albino mouse assessed as time duration of asymmetric posture at 47.6 mg/kg, ip. Particulars: route intraperitoneal. The format is functional. Summed up: as §1
Assay [9] concerns Mus musculus. In words: Postural effect on caudectomized Swiss albino mouse assessed as latency to onset time of asymmetric postural effect at 104.8 mg/kg, ip. The format is functional, organism-based. Further details: dose 104.8 mg/kg. In short, it runs like this:
as §1

The subject of assay [10] is Mus musculus. Put plainly: Postural effect on caudectomized Swiss albino mouse assessed as time duration of asymmetric posture at 67.8 mg/kg, ip. Particulars: route intraperitoneal. The format is functional. In short, it runs like this:
as §2

In assay [11] the test system is Mus musculus. Put plainly: Postural effect on caudectomized Swiss albino mouse assessed as latency to onset time of asymmetric postural effect at 67.8 mg/kg, ip. The format is functional. As to conditions: route intraperitoneal. Summed up: as §1
Assay [12] relates to Mus musculus. In words: Postural effect on caudectomized Swiss albino mouse assessed as time duration of asymmetric posture at 45.2 mg/kg, ip. The format is functional. As to conditions: route intraperitoneal. In short, it runs like this: as §1
Assay [13] has as its system Mus musculus. Put plainly: Postural effect on caudectomized Swiss albino mouse assessed as time duration of asymmetric posture at 22.6 mg/kg, ip. Type of assay: functional. As to conditions: route intraperitoneal. In short, it runs like this:
as §1

Assay [14] has as its system Mus musculus. Put plainly: Postural effect on caudectomized Swiss albino mouse assessed as latency to onset time of asymmetric postural effect at 45.2 mg/kg, ip. The format is functional. Particulars: route intraperitoneal. In short, it runs like this:
as §1

Assay [15] has as its system Mus musculus. Put plainly: Postural effect on caudectomized Swiss albino mouse assessed as latency to onset time of asymmetric postural effect at 22.6 mg/kg, ip. Type of assay: functional. As to conditions: route intraperitoneal. In short, it runs like this: as §1
Assay [16] deals with Mus musculus. In words: Postural effect on caudectomized Swiss albino mouse assessed as latency to onset time of asymmetric postural effect at 100.5 mg/kg, ip. Further details: dose 100.5 mg/kg. The format is functional, organism-based. In short, it runs like this:
as §1

Assay [17] relates to Mus musculus. In words: Postural effect on caudectomized Swiss albino mouse assessed as latency to onset time of asymmetric postural effect at 858 mg/kg, ip. The format is functional. Particulars: route intraperitoneal.
In assay [18] the test system is Mus musculus. In words: Postural effect on caudectomized Swiss albino mouse assessed as time duration of asymmetric posture at 858 mg/kg, ip. Type of assay: functional. Particulars: route intraperitoneal.
The test system of assay [19] is Mus musculus. Put plainly: Postural effect on caudectomized Swiss albino mouse assessed as latency to onset time of asymmetric postural effect at 90.8 mg/kg, ip. Details: dose 90.8 mg/kg. Type of assay: functional, organism-based. In short, it runs like this:
as §1

Assay [20] has as its system Mus musculus. Put plainly: Postural effect on caudectomized Swiss albino mouse assessed as latency to onset time of asymmetric postural effect at 91.2 mg/kg, ip. Type of assay: functional, organism-based. Details: dose 91.2 mg/kg. In short, it runs like this:
(§3)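 Male Swiss albino Hale-Stoner mice with right caudectomy by suction, used if responsive to apomorphine 4 weeks post-lesion. Compound in 0.9% saline given ip, maximum 0.348 mmol/kg. 18 mice per compound in random groups of six, retested after 5–6 day intervals. Onset latency and duration of asymmetric posture recorded; mean ± SE from six animals.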

The test system of assay [21] is Mus musculus. In words: Postural effect on caudectomized Swiss albino mouse assessed as latency to onset time of asymmetric postural effect at 107.2 mg/kg, ip. Type of assay: functional. Particulars: route intraperitoneal. In short, it runs like this:
as §3

The test system of assay [22] is Mus musculus. Put plainly: Postural effect on caudectomized Swiss albino mouse assessed as time duration of asymmetric posture at 107.2 mg/kg, ip. The format is functional. As to conditions: route intraperitoneal. Summed up: as §3
Assay [23] has as its system Mus musculus. Put plainly: Postural effect on caudectomized Swiss albino mouse assessed as latency to onset time of asymmetric postural effect at 26.8 mg/kg, ip. Further details: dose 26.8 mg/kg. Type of assay: functional, organism-based. Summed up: as §3
In assay [24] the test system is Mus musculus. Put plainly: Postural effect on caudectomized Swiss albino mouse assessed as latency to onset time of asymmetric postural effect at 85 mg/kg, ip. The format is functional, organism-based. Details: dose 85 mg/kg. Summed up:
as §1

Assay [25] relates to Mus musculus. Put plainly: Postural effect on caudectomized Swiss albino mouse assessed as latency to onset time of asymmetric postural effect at 60.8 mg/kg, ip. Type of assay: functional. Particulars: route intraperitoneal. In short, it runs like this: as §3
Assay [26] relates to Mus musculus. In words: Postural effect on caudectomized Swiss albino mouse assessed as time duration of asymmetric posture at 30.4 mg/kg, ip. The format is functional. Particulars: route intraperitoneal. In short, it runs like this: as §3
For assay [27], the system named is Mus musculus. In words: Postural effect on caudectomized Swiss albino mouse assessed as time duration of asymmetric posture at 60.8 mg/kg, ip. Type of assay: functional. As to conditions: route intraperitoneal. Summed up: as §3
Assay [28] deals with Mus musculus. In words: Postural effect on caudectomized Swiss albino mouse assessed as latency to onset time of asymmetric postural effect at 30.4 mg/kg, ip. Particulars: route intraperitoneal. The format is functional. In short, it runs like this: as §3

Turning to `CN(C)CCc1ccc(O)c(O)c1`, the result with Mus musculus [1] was inactive.

What is called ED50 is the midpoint of the dose-response relation. Regarding `CCCN(CCC)CCc1ccc(O)c(O)c1.Cl`, the Time is 21.9 min with Mus musculus [2]; 3.7 min in the assay on Mus musculus [3]; 6.2 min in the assay on Mus musculus [4]; 1.8 min in the assay on Mus musculus [5]; 3.1 min in the assay with Mus musculus [6]; 13.9 min with Mus musculus [8]. In addition, the ED50 in the assay with Mus musculus [7] was determined as 16 mg/kg.

As to `CCCCN(CCCC)CCc1ccc(O)c(O)c1`, in the assay with Mus musculus [9], the result was inactive.

Regarding `CCCCN(C)CCc1ccc(O)c(O)c1.Cl`, the Time in the assay on Mus musculus [10] is 2.2 min; with Mus musculus [11], 3.1 min; with Mus musculus [12] it was 2.3 min; with Mus musculus [13], 3.7 min; with Mus musculus [14], 1.3 min; with Mus musculus [15], 0.4 min. Besides, the median effective dose (ED50) with Mus musculus [7] came out at 61 mg/kg.

Consider `CC(C)CNCCc1ccc(O)c(O)c1`, for which the result with Mus musculus [16] was inactive.

For `N[C@@H](Cc1ccc(O)c(O)c1)C(=O)O` [LEVODOPA], the Time in the assay with Mus musculus [17] came to 17.7 min; in the assay on Mus musculus [18], 24 min. The ED50 in the assay on Mus musculus [7] came out at 248 mg/kg.

`CCCCCNCCc1ccc(O)c(O)c1`: in the assay on Mus musculus [19], the result was inactive.

As to `CCCCN(CCc1ccccc1)CCc1ccc(O)c(O)c1`, the result in the assay on Mus musculus [20] was inactive.

On to `CN(CCc1ccccc1)CCc1ccc(O)c(O)c1.Cl`, for which the figures for the Time with Mus musculus [21] and in the assay with Mus musculus [22] were 6.9 min and 21.2 min, respectively. The 50% effective dose (ED50) in the assay with Mus musculus [7] is 101 mg/kg. Besides, the outcome in the assay on Mus musculus [23] was inactive.

On to `CCCCCN(C)CCc1ccc(O)c(O)c1.Cl`, for which the median effective dose (ED50) in the assay on Mus musculus [7] was determined as 46 mg/kg.

As for `CNCCc1ccc(O)c(O)c1`, the result in the assay with Mus musculus [24] was inactive.

Turning to `CCCN(CCCc1ccccc1)CCc1ccc(O)c(O)c1.Cl`, the Time in the assay on Mus musculus [25] was determined as 5.8 min; in the assay on Mus musculus [26], 6.4 min; in the assay on Mus musculus [27], 18.2 min; in the assay with Mus musculus [28], 7.6 min. In addition, in the assay with Mus musculus [7], the ED50 amounted to 9 mg/kg.
